Shown are actives, neighbours in structure and some others; about 2% of the full set was active somewhere.
MEX-5 binding: C. elegans MEX-5 TCR-2 RNA binding activity; Q9XUB2; MEX-5/FITC-TCR2 RNA binding, fluorescence polarization; stronger effect = lower value; activity score (negative = inhibition of binding), % at 10 µM; 0.38% of 300,000 active; AID 1832;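 active = inhibition past about -25% in most replicates, and total fluorescence under double the plate's negative control median, limit read from the data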;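 also: 0% = DMSO and -100% = 5 µM competing unlabeled TCR2 RNA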
Runt-SMMHC FRET: blocks binding of human RUNX1 Runt domain to CBFb-SMMHC; Q01196+Q13951; Cerulean-Runt/Venus-CBFb-SMMHC FRET ratio 530/480, 1 h; inhibition, % at 20 µM; 0.74% of 220,000 active; AID 1434;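 active = mean inhibition across duplicate retests at 20 µM reaching about 50%, limit read from the data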;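 also: 0% = DMSO wells and 100% = wells with excess untagged CBFb-SMMHC; inhibitors lower the FRET ratio by blocking Runt binding to CBFb-SMMHC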
Runt-CBFb FRET: Runt domain-CBFb interaction inhibition; Q01196+Q13951; Cerulean-Runt/Venus-CBFb FRET ratio 530/480, 1 h; inhibition, % at 20 µM; 0.46% of 220,000 active; AID 1496;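 active = inhibition over about 50% at 20 µM in the single-dose screen, limit read from the data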;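 also: 0% = DMSO wells and 100% = excess unlabeled CBFb competitor control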
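Assay system: Cerulean-tagged RUNX1 Runt domain (FRET donor) fusion protein / Amount: 100 nM each of Venus-CBFb and Cerulean-Runt domain / Medium: Tris buffer pH 7.5 with salts and BSA / Also added: Venus-CBFb 100 nM / Schedule: 1 h complex formation plus 1 h compound treatment, room temperature / Signal: FRET fluorescence / Read-out: loss of energy transfer signal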
PKD1 kinase inh: PKD1 (human) kinase inhibition | PKD1 kinase fluorescence polarization assay | inhibition, % (concentration not given with the values) | 0.056% of 200,000 active | AID 797
RanGTP-Impb inh: inhibitors of RanGTP-importin-beta interaction, primary screen, biochemical, FRET, CFP-Ran, YFP-importin-beta, homogeneous; inhibition, % (test concentration not listed); 1.1% of 300,000 active; AID 2216; cell-free CFP-Ran/YFP-importin-beta FRET ratio;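 active = more than half of the replicate wells show a fall in the fluorescence ratio signal beyond about 16%, limit read from the data, passing the limit was not always enough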;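 also: 0% = DMSO wells and 100% = Ran loaded with GDP instead of GTP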
EBV gp42 inh: inhibitors of Epstein-Barr virus glycoprotein 42 | 0.42% of 220,000 active | Fluorescence polarization binding assay, mP read-out | inhibition, % (tested at 21.74 µM) | AID 1085
YIC counter: counter-screen for RanGTP-importin-beta inhibitors: YIC FRET probe. shares compounds with RanGTP-Impb inh. Purified YIC probe, intramolecular FRET ratio YFP/CFP. IC50, µM. 40% of 1,000 active;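 active = fitted half-maximal inhibitory concentration no more than tenfold above the top dose tested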
An asterisk follows results filed as active; u = inconclusive; x = not tested or not shown. Rule as the data show it, unless noted: active = inhibition above about 50%; inactive = the rest.

SMILES | MEX-5 binding | Runt-SMMHC FRET | Runt-CBFb FRET | PKD1 kinase inh | RanGTP-Impb inh | EBV gp42 inh | YIC counter
CC(=O)Nc1ccc(S(=O)(=O)Nc2nc3ccccc3nc2Nc2cccc(S(N)(=O)=O)c2)cc1 | -2 | 3 | -2 | x | 3 | -6 | x
CSc1ncccc1C(=O)OCC(=O)c1cc2ccccc2o1 | 0 | 0 | -4 | 0 | 19* | -9 | >50
COc1ccc(C(=O)/C=C(\C)NCc2ccc3c(c2)OCO3)cc1 | 3 | -3 | -2 | -15 | 24* | 2 | >50
COc1ccc2c(c1)c1nc3ccccc3nc1n2CCn1c(=O)oc2ccccc21 | u | -20 | -6 | -6 | -7 | -1 | x
Cc1nn(-c2ccccc2)c(N2CCCC2)c1/C=N/NC(=O)c1ccccc1O | -2 | -1 | -5 | -6 | 1 | 8 | x
CN1C(=O)C(O)(C2CCCCCC2=O)c2ccccc21 (stereo not drawn) | 2 | x | x | x | 3 | x | x
Cc1cnccc1CN(C)C(=O)CC1C(=O)NCCN1CC1CCCCC1 (stereo not drawn) | -1 | x | x | -1 | -4 | -10 | x
CC(C)(C)NC(=O)C(c1ccco1)N(Cc1ccc(F)cc1)C(=O)c1snc(C(N)=O)c1N (stereo not drawn) | 1 | 2 | -4 | 36 | 28* | 2 | >50
CNC(=S)Nc1ccc(C(N)=O)cc1 | -1 | -6 | 2 | -2 | 27* | -15 | >50
CCN(CC)S(=O)(=O)c1ccc2oc(C(=O)NCCCN3CCOCC3)c(C)c2c1 | 1 | 0 | 0 | 2 | 17* | -12 | >50
CCOC(=O)c1c(/N=C/c2ccc(C)cc2O)sc2c1CCN(C)C2 | 0 | -2 | 14 | x | 60* | -17 | >26
COc1ccc(-c2c(N)nnc3c2[nH]c2ccccc23)cc1OC | -1 | 4 | 0 | 1 | 27* | -10 | >50
CCOC(=O)CNC(=O)C1CCCc2c1[nH]c1ccc(Cl)cc21 (stereo not drawn) | 2 | -7 | 2 | -1 | -1 | 1 | x
Cc1cc(CNC(=O)COc2ccc(F)cc2)c2ccccc2n1 | 0 | -1 | 0 | 2 | 18* | -11 | >50
O=c1[nH]c2cc(Br)cnc2nc1/C=C(\O)c1ccc(F)cc1 | -1 | -19 | 21 | -3 | 18* | -5 | >50
COc1ccc(S(=O)(=O)Oc2ccc3c(c2)O/C(=C\c2cccnc2)C3=O)cc1 | 1 | -4 | -25 | -5 | 10 | -13 | x
O=C(CNC(=O)OCc1ccccc1)Oc1ccc2ccc(=O)oc2c1 | 0 | x | x | x | 13 | x | x
CCN1CCc2nc(NC(=O)CC(c3ccccc3)c3ccccc3)sc2C1 | 10 | 60* | 6 | -7 | 31* | -21 | 16*
CCc1nnc(NC(=O)c2c(C)nn(-c3ccccc3)c2Cl)s1 | 0 | -1 | -2 | 4 | 20* | -24 | >50
CCn1cnc2cc(NCc3ccc(OC)cc3)ccc21 | -5 | 8 | 21 | -4 | 10 | 5 | x
COc1ccc(Cl)cc1S(=O)(=O)Nc1noc2ccccc12 | 0 | x | x | x | 16* | x | >50
CCOC(=O)c1c(NC(=O)C2CCCCC2)sc2c1CCN(C(C)C)C2 | 0 | x | x | x | 40* | x | >50
Cc1ccc(NC2CCCN(C(=O)CCC3=NNC(=O)CC3)C2)cc1C (stereo not drawn) | -1 | x | x | x | 3 | x | x
CCOC(=O)c1c(NC(=O)Cc2ccccc2)sc2c1CCN(CC)C2 | -3 | x | x | x | 55* | x | >50
COC(=O)C1=CN(Cc2ccc(OC)c(OC)c2)C=C(C(=O)OC)C1c1ccccc1F | -1 | x | x | x | 28* | x | 11*
SMILES | MEX-5 binding | Runt-SMMHC FRET | Runt-CBFb FRET | PKD1 kinase inh | RanGTP-Impb inh | EBV gp42 inh | YIC counter
CC(=O)O/N=C/c1c(Cl)n(C)c2ccccc12 | -2 | 4 | -1 | -5 | 48* | 8 | >50
Oc1ccc(/C=N/Nc2cc(N3CCOCC3)nc(N3CCOCC3)n2)cc1 | -4 | x | x | 2 | 22* | x | >50
CCOC(=O)c1sc2nc(Cc3ccc(Cl)cc3)[nH]c(=S)c2c1C | 2 | 0 | 3 | -4 | -1 | -10 | x
CN(C)S(=O)(=O)c1cccc(NC(=O)CO/N=C(\N)c2ccccc2)c1 | 0 | x | x | x | -1 | x | x
COc1ccc(-c2c(C)c3ccc(O)cc3oc2=O)cc1OC | -1 | x | x | x | 20* | x | 34*
O=C(CN1C(=O)NC2(CCCC2)C1=O)Nc1nc2c(F)cc(F)cc2s1 | -3 | x | x | x | 20* | x | >50
